According to ChEMBL document CHEMBL1275392, “Assessment of chemoselective neoglycosylation methods using chlorambucil as a model” (2010):

What was measured:
NCI-H460 = assay: Growth inhibition of human NCI-H460 cells after 7 days by celltiter-glo assay; format: functional; settings: NCI-H460, 168 h
HT-29 = assay: Growth inhibition of human HT-29 cells after 7 days by celltiter-glo assay; format: functional; settings: HT-29, 168 h
DU-145 = assay: Growth inhibition of human DU145 cells after 7 days by celltiter-glo assay; format: functional; settings: DU-145, 168 h
SF-268 [1] = assay: Growth inhibition of human SF268 cells after 7 days by celltiter-glo assay; format: functional; settings: SF-268, 168 h
A549 = assay: Growth inhibition of human A549 cells expressing p53 after 7 days by celltiter-glo assay; format: functional; settings: A549, 168 h
SF-268 [2] = assay: Ratio of compound GI50 to chlorambucil GI50 for human SF268 cells; format: functional
SK-OV-3 = assay: Growth inhibition of human SKOV3 cells after 7 days by celltiter-glo assay; format: functional; settings: SK-OV-3, 168 h
MCF7 = assay: Growth inhibition of human MCF7 cells after 7 days by celltiter-glo assay; format: functional; settings: MCF7, 168 h
HCT-15 = assay: Growth inhibition of human HCT15 cells after 7 days by celltiter-glo assay; format: functional; settings: HCT-15, 168 h
[3] = Growth inhibition of human p53 deficient H1299 cells after 7 days by celltiter-glo assay; format: functional; settings: NCI-H1299, 168 h
How it was run: (§1)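 Cells seeded at 500 per well in 384-well plates. Compounds came from 30 mM DMSO stocks, serially diluted and tested in quadruplicate. Incubation was 7 d at 37 °C under 5% CO2. Calcein AM (10 μM) and EthD-1 were added, followed by a fluorescence read. CellTiter-Glo lysis was then done for 10 min at room temperature, with a luminescence read. GI50 came from curve fitting.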

[4] = Growth inhibition of human p53 deficient Hep3B cells after 7 days by celltiter-glo assay; format: functional, Hep 3B2; settings: 168 h; how it was run: as §1

Structure (SMILES) | GI50 (NCI-H460) [µM] | GI50 (HT-29) [µM] | GI50 (DU-145) [µM] | GI50 (SF-268 [1]) [µM] | GI50 (A549) [µM] | RatioGI50 (SF-268 [2]) | GI50 (SK-OV-3) [µM] | GI50 (MCF7) [µM] | GI50 (HCT-15) [µM] | GI50 [3] [µM] | GI50 [4] [µM]
CON(CCCc1ccc(N(CCCl)CCCl)cc1)[C@@H]1O[C@H]2[C@H](OC(=O)[C@H]2O)[C@H]1O | 3.8 | 3.6 | 1.9 | 0.46 | 3.7 | 12 | 5.2 | 1.1 | 0.99 | 0.4 | 1.3
O=C(CCCc1ccc(N(CCCl)CCCl)cc1)NN[C@@H]1O[C@H]2[C@H](OC(=O)[C@H]2O)[C@H]1O | 43 | 30 | 23 | 8.9 | 31 | – | 37 | 9.9 | > 100 | 12.9 | 17.7
CON(CCCc1ccc(N(CCCl)CCCl)cc1)C1C[C@H](O)[C@H](O)CO1 (stereo partly specified) | 5.8 | 2.6 | 4 | 2.1 | 2.6 | – | 2 | 0.96 | 2.3 | 3.7 | 2.6
CON(CCCc1ccc(N(CCCl)CCCl)cc1)C1OC[C@@H](O)[C@@H](O)[C@H]1O (stereo partly specified) | 5.9 | 2.3 | 3.8 | 1.9 | 2.8 | – | 2 | 1.1 | 1.8 | 3.6 | 2.4
CO[C@@H]1[C@@H](O)[C@H](N(CCCc2ccc(N(CCCl)CCCl)cc2)OC)O[C@H](CO)[C@H]1O | 7.8 | 2.7 | 5.1 | 2.8 | 3.6 | – | 2.4 | 8.3 | 1.1 | 1.7 | 4.2
CON(CCCc1ccc(N(CCCl)CCCl)cc1)[C@H]1C[C@@H](O)[C@H](O)[C@@H](CO)O1 | 5.4 | 1.2 | 4.3 | 2.5 | 3.1 | – | 1.12 | 5.4 | 0.7 | 0.58 | 3.7
CON(CCCc1ccc(N(CCCl)CCCl)cc1)C1O[C@H](C)[C@H](O)[C@H](O)[C@H]1O (stereo partly specified) | 5.9 | 6.7 | 4.1 | 1.7 | 9.6 | – | 1.7 | 3 | 0.82 | 3.5 | 2.6
CON(CCCc1ccc(N(CCCl)CCCl)cc1)[C@H]1O[C@H](COCc2ccccc2)[C@@H](OCc2ccccc2)[C@@H]1OCc1ccccc1 | > 100 | 47 | > 100 | 80 | > 100 | – | > 100 | 82 | 64 | > 100 | > 100
O[C@@H]1[C@H](O)COC(N(O)CCCc2ccc(N(CCCl)CCCl)cc2)[C@@H]1O (stereo partly specified) | 1.04 | 0.9 | > 5 | 1.5 | 0.84 | – | 0.89 | 3.2 | 0.87 | 1.6 | > 5
CON(CCCc1ccc(N(CCCl)CCCl)cc1)C1OC[C@H](O)[C@H](O)[C@@H]1O (stereo partly specified) | 5.7 | 2.2 | 3.7 | 2.1 | 2.4 | – | 2 | 0.97 | 2.1 | 3.3 | 2.4
CON(CCCc1ccc(N(CCCl)CCCl)cc1)[C@H]1O[C@@H](CO)[C@H](O)[C@@H](O)[C@@H]1O | 14.3 | 4.6 | 7 | 2.2 | 6.8 | – | 4.5 | 1.8 | 2.8 | 1.6 | 5
C[C@H]1OC(N(O)CCCc2ccc(N(CCCl)CCCl)cc2)[C@H](O)[C@@H](O)[C@H]1O (stereo partly specified) | 4.9 | 4.6 | 5.7 | 1.4 | 6.4 | – | 4.7 | 2.7 | 3.8 | 2.6 | 3.6
CON(CCCc1ccc(N(CCCl)CCCl)cc1)C1O[C@H](CO)[C@H](O)[C@H](O)[C@H]1O (stereo partly specified) | 9.7 | 3.3 | 5.6 | 1.9 | 4.4 | – | 3.4 | 1.3 | 2.4 | 1.3 | 3.6
O=C(CCCc1ccc(N(CCCl)CCCl)cc1)NN[C@@H]1OC[C@@H](O)[C@H](O)[C@H]1O | 26 | 7.2 | 19 | 2.5 | 14.8 | – | 12 | 4.5 | > 100 | 3.9 | 5.5
C=CCOC(=O)NC[C@H]1O[C@@H](N(CCCc2ccc(N(CCCl)CCCl)cc2)OC)[C@H](O)[C@@H](O)[C@@H]1O | 11 | 2.8 | 6.2 | 3.1 | 4.5 | – | 2.9 | 7.4 | 2.1 | 2.1 | 4.6
